Source: ChEMBL document CHEMBL5107936, “Anti-amyloidogenic indolizino[3,2-c]quinolines as imaging probes differentiating dense-core, diffuse, and coronal plaques of amyloid-β” (RSC Med Chem, 2021)

Legend:
HT-22 = experiment: Cytotoxicity against mouse HT-22 cells assessed as reduction in cell viability incubated for 18 hrs by MTT assay; format: toxicity, cell-based; settings: ht-22, 18 h
[1] = target: Amyloid-beta precursor protein (Homo sapiens) (UniProt P05067); experiment: Inhibition of Amyloid beta (1 to 42 ) (unknown origin) aggregation assessed as fibrilization amyloid beta by measuring beta sheets at 1 to 50 uM incubated for 3 days by Thioflavin T based fluorescence assay; settings: dose 1-50 µM, time 3.0 day
Amyloid-beta precursor protein (Homo sapiens), sequence (P05067 whole entry): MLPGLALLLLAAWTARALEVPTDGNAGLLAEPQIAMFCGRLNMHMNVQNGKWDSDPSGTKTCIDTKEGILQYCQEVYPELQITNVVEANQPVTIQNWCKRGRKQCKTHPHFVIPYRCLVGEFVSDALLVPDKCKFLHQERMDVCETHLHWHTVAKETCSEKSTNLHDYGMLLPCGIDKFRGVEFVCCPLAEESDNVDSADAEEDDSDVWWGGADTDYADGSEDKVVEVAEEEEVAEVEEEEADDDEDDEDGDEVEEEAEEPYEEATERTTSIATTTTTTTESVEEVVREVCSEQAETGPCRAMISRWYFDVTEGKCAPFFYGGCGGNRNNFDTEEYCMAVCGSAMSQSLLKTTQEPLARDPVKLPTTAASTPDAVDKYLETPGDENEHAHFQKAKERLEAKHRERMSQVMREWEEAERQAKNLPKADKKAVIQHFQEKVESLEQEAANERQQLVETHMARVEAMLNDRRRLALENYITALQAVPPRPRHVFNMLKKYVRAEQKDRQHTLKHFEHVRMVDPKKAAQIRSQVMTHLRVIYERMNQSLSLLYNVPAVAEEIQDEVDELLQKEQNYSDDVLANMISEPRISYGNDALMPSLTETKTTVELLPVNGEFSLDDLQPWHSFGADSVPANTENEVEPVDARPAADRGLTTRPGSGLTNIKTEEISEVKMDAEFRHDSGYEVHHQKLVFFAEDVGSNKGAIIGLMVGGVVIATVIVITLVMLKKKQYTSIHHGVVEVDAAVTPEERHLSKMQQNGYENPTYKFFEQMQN

[2] = target: Amyloid-beta precursor protein (Homo sapiens) (UniProt P05067); experiment: Inhibition of Amyloid beta (1 to 42 ) (unknown origin) disaggregation assessed as reduction in mature fibril at 50 uM preincubated with amyloid beta followed by compound addition and measured after 3 days by Thioflavin T based fluorescence assay; settings: time 3.0 day
[3] = target: Amyloid-beta precursor protein (Homo sapiens) (UniProt P05067); experiment: Inhibition of Amyloid beta (1 to 42 ) (unknown origin) aggregation at 0.5 to 50 uM incubated for 3 days followed by incandescent lamp irradiation by photo-induced cross-linking of unmodified proteins method; settings: dose 0.5-50 µM, time 3.0 day
Summary of the method: (§1)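 Cross-linked Aβ products resolved on gels, imaged by fluorescence scanning and by silver staining. Band area quantified by densitometry and normalized to the 3-day aggregates, set as 100%.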

[4] = target: Amyloid-beta precursor protein (Homo sapiens) (UniProt P05067); experiment: Inhibition of Amyloid beta (1 to 42 ) (unknown origin) disaggregation assessed as reduction in aggregation by measuring monomer band intensity at 0.5 to 50 uM incubated for 3 days followed by incandescent lamp irradiation by photo-induced cross-linking of unmodified proteins method; settings: dose 0.5-50 µM, time 3.0 day; summary of the method: as §1

Row | SMILES | Activity (HT-22) | also measured
1 | c1csc(-c2nc3ccccc3c3cc4ccccn4c23)c1 | Toxic | 
2 | COc1cccc(-c2nc3ccccc3c3cc4ccccn4c23)c1 | Toxic | 
3 | COc1ccc(-c2nc3ccccc3c3c(I)c4ccccn4c23)cc1 | Toxic | 
4 | c1ccc2c(-c3nc4ccccc4c4cc5ccccn5c34)cccc2c1 | Toxic | 
5 | Cc1ccc2cc3c4ccccc4nc(-c4cccc5ccccc45)c3n2c1 | Toxic | 
6 | COc1ccc(-c2nc3ccccc3c3cc4ccccn4c23)cc1OC | Toxic | 
7 | c1ccc(-c2nc3ccccc3c3cc4ccccn4c23)nc1 | Toxic | 
8 | Cc1ccc(-c2nc3ccccc3c3cc4c(C)cccn4c23)cc1 | Toxic | 
9 | Brc1ccc2cc3c4ccccc4nc(-c4ccco4)c3n2c1 | Toxic | inhibition [1]: > 30%
10 | COc1ccc(-c2nc3ccccc3c3c(-c4ccc(F)cc4)c4ccccn4c23)cc1 | Toxic | 
11 | COc1cccc(-c2nc3ccccc3c3cc4c(C)cccn4c23)c1 | Toxic | 
12 | Brc1ccc(-c2nc3ccccc3c3cc4ccccn4c23)cc1 | Toxic | 
13 | Clc1ccc(-c2nc3ccccc3c3cc4ccccn4c23)cc1 | Toxic | 
14 | CN(C)c1ccc(-c2nc3ccccc3c3cc4ccccn4c23)cc1 | Toxic | inhibition [2]: > 60%; inhibition [3]: 20%; inhibition [1]: > 30%; inhibition [4]: 10%
15 | COc1cc(OC)cc(-c2nc3ccccc3c3cc4c(C)cccn4c23)c1 | Toxic | 
16 | COc1cc(OC)cc(-c2nc3ccccc3c3cc4ccccn4c23)c1 | Toxic | 

Row | SMILES | Activity (HT-22) | also measured
17 | COc1ccc(-c2nc3ccccc3c3cc4ccc(Br)cn4c23)cc1OC | Toxic | inhibition [2]: 40%; inhibition [3]: 20%; inhibition [1]: > 30%
18 | Clc1ccc(-c2nc3ccccc3c3cc4ccccn4c23)s1 | Toxic | 
19 | c1ccc2cc(-c3nc4ccccc4c4cc5ccccn5c34)ccc2c1 | Toxic | 
20 | Cc1cccn2c1cc1c3ccccc3nc(-c3cccc4ccccc34)c12 | Toxic | 
21 | Cc1cccn2c1cc1c3ccccc3nc(-c3cc4ccccc4o3)c12 | Toxic | 
22 | COC(=O)c1c2c3ccccc3nc(-c3ccc[nH]3)c2n2ccccc12 | Toxic | 
23 | COc1ccc(-c2nc3ccccc3c3cc4c(C)cccn4c23)cc1OC | Toxic | inhibition [2]: 40%; inhibition [3]: 20%; inhibition [1]: > 30%
24 | COc1ccc(-c2nc3ccccc3c3cc4ccc(-c5cc(OC)cc(OC)c5)cn4c23)cc1 | Toxic | 
25 | COc1ccc(-c2nc3ccccc3c3cc4ccccn4c23)cc1 | Toxic | 
26 | c1ccc(-c2nc3ccccc3c3cc4ccccn4c23)cc1 | Toxic | 
27 | Cc1cccn2c1cc1c3ccccc3nc(-c3cccc(F)c3)c12 | Toxic | 
28 | Cc1cccn2c1cc1c3ccccc3nc(-c3cc4ccccc4[nH]3)c12 | Toxic | inhibition [2]: 40%; inhibition [1]: > 30%
29 | Brc1ccc(C2Nc3ccccc3-c3cc4ccccn4c32)cc1 (stereo unspecified) | Toxic | 
30 | Cc1cccn2c1cc1c3ccccc3nc(-c3ccco3)c12 | Toxic | 
31 | COc1cc(OC)cc(-c2ccc3cc4c5ccccc5nc(-c5cccc6ccccc56)c4n3c2)c1 | Toxic | inhibition [1]: > 30%
32 | CCOC(=O)c1c2c3ccccc3nc(-c3ccc(OC)c(OC)c3)c2n2ccccc12 | Toxic | 
